ChEMBL document CHEMBL4251662, “Alkyl indole-based cannabinoid type 2 receptor tools: Exploration of linker and fluorophore attachment” (Eur J Med Chem, 2018)
The source made the active and inactive calls. No cut-off for these calls is given here.

Tests used:
[1] = target: T1, Cannabinoid receptor 2 (Homo sapiens, UniProt P34972); experiment: Displacement of [3H]CP55,940 from N-terminal HA-tagged human CB2 receptor expressed in HEK293 cell membranes at 10 uM after 1 hr by microbeta scintillation counting method relative to control
Method in brief: (§1)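 Single-point competition screen against [3H]CP55,940 in HEK293 cells over-expressing 3HA-tagged hCB2 or hCB1. Compounds giving more than 50% displacement went on to full concentration-response curves.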

[2] = target: T1, Cannabinoid receptor 2; experiment: Displacement of [3H]CP55,940 from N-terminal HA-tagged human CB2 receptor expressed in HEK293 cell membranes after 1 hr by microbeta scintillation counting method; settings: read-out: Ki
[3] = target: T2, Cannabinoid receptor 1 (Homo sapiens, UniProt P21554); experiment: Displacement of [3H]CP55,940 from N-terminal HA-tagged human CB1 receptor expressed in HEK293 cell membranes at 10 uM after 1 hr by microbeta scintillation counting method relative to control; method in brief: as §1
[4] = target: T2, Cannabinoid receptor 1; experiment: Displacement of [3H]CP55,940 from N-terminal HA-tagged human CB1 receptor expressed in HEK293 cell membranes after 1 hr by microbeta scintillation counting method; settings: read-out: Ki
[5] = target: T1, Cannabinoid receptor 2; experiment: Agonist activity at N-terminal HA-tagged human CB2 receptor expressed in HEK293 cells transfected with YFP-Epac-RLuc assessed as decrease in forskolin-stimulated cAMP level by BRET assay; format: functional, cell-based
Method in brief: (§2)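 BRET cAMP biosensor read-out in HEK293 cells expressing HA-tagged human CB1 or CB2, with forskolin stimulation (5 µM). Concentration-response curves; area-under-curve values normalised to forskolin alone = 100% and basal = 0%. EC50 taken for agonists and IC50 for inverse agonists. Mean of at least three independent experiments, each point in duplicate.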

[6] = target: T1, Cannabinoid receptor 2; experiment: Agonist activity at N-terminal HA-tagged human CB2 receptor expressed in HEK293 cells transfected with YFP-Epac-RLuc assessed as decrease in forskolin-stimulated cAMP level by BRET assay relative to control; format: functional, cell-based; method in brief: as §2
[7] = target: T2, Cannabinoid receptor 1; experiment: Agonist activity at N-terminal HA-tagged human CB1 receptor expressed in HEK293 cells transfected with YFP-Epac-RLuc assessed as decrease in forskolin-stimulated cAMP level by BRET assay relative to control; format: functional, cell-based; method in brief: as §2
[8] = target: T1, Cannabinoid receptor 2; experiment: Agonist activity at N-terminal HA-tagged human CB2 receptor expressed in HEK293 cells transfected with YFP-Epac-RLuc assessed as decrease in forskolin-stimulated cAMP level at 10 uM by BRET assay; format: functional, cell-based
Method in brief: (§3)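 Single-concentration screen at 10 µM in CB receptor-expressing HEK293 cells, run with and without CP55,940 as reference agonist. Forskolin-stimulated cAMP read by BRET biosensor. A fall in cAMP is scored as agonism and a rise as inverse agonism.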

[9] = target: T2, Cannabinoid receptor 1; experiment: Agonist activity at N-terminal HA-tagged human CB1 receptor expressed in HEK293 cells transfected with YFP-Epac-RLuc assessed as decrease in forskolin-stimulated cAMP level at 10 uM by BRET assay; format: functional, cell-based; method in brief: as §3
[10] = test system: HEK293; experiment: Effect on forskolin-stimulated cAMP level in HEK293 cells at 10 uM by BRET assay relative to control; format: ADME, cell-based; settings: human, hek293, 10 µM
Method in brief: (§4)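 Wild-type HEK293 cells lacking transfected receptor, tested at 10 µM and 1 µM. Forskolin-stimulated cAMP measured by BRET as a check that responses are receptor-mediated.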

[11] = test system: HEK293; experiment: Effect on forskolin-stimulated cAMP level in HEK293 cells at 1 uM by BRET assay relative to control; format: ADME, cell-based; settings: human, hek293, 1 µM; method in brief: as §4
[12] = target: Proprotein convertase subtilisin/kexin type 9 (Homo sapiens) (UniProt Q8NBP7); experiment: Inhibition of PCSK9 (unknown origin)
[13] = target: T3, Free fatty acid receptor 4 (Homo sapiens) (UniProt Q5NUL3); experiment: Agonist activity at GPR120 (unknown origin); format: functional
T3 sequence (whole entry): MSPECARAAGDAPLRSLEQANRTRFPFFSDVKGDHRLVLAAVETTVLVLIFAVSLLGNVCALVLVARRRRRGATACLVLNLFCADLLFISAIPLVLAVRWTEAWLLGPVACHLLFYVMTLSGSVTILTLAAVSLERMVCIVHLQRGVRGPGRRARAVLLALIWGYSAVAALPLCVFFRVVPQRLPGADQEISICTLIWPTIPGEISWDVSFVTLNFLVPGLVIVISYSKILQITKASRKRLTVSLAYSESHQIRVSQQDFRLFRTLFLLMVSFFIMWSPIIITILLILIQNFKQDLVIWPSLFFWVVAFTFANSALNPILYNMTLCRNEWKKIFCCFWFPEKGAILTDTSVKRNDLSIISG

[14] = target: Interleukin-17A (Homo sapiens) (UniProt Q16552); experiment: Inhibition of IL-17 (unknown origin) assessed as disruption of IL-17 protein-protein interaction
[15] = test system: Leishmania donovani; experiment: Growth inhibition of Leishmania donovani; format: functional, organism-based
[16] = target: Potassium voltage-gated channel subfamily KQT member 2 (Homo sapiens) (UniProt O43526); experiment: Agonist activity at KCNQ2 (unknown origin)
[17] = target: T4, Potassium voltage-gated channel subfamily KQT member 3 (Homo sapiens) (UniProt O43525); experiment: Agonist activity at KCNQ3 (unknown origin)
T4 sequence (whole entry): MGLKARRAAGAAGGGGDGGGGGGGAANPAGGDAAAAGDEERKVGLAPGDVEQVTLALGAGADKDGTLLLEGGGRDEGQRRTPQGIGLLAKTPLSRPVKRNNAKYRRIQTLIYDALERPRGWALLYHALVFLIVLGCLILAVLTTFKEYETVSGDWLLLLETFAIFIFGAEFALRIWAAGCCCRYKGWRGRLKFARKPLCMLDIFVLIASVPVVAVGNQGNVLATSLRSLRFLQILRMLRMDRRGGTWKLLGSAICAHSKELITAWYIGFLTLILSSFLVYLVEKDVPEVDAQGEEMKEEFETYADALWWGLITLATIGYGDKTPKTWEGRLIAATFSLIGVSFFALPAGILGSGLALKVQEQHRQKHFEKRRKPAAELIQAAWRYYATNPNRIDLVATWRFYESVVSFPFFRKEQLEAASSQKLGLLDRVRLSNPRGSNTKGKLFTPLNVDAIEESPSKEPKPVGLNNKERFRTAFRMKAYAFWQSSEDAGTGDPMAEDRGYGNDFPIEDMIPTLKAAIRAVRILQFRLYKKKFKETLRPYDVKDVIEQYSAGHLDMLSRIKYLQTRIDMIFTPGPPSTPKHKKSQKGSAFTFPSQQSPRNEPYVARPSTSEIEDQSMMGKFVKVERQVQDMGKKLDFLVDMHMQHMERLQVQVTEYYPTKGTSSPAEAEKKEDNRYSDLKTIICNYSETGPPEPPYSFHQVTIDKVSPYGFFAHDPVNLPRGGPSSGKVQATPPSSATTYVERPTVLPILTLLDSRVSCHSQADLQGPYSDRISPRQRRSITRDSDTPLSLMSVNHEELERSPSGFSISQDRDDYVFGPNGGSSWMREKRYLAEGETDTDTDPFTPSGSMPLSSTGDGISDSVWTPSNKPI

[18] = target: T5, Nicotinamide N-methyltransferase (Homo sapiens) (UniProt P40261); experiment: Inhibition of NNMT (unknown origin)
T5 sequence (whole entry): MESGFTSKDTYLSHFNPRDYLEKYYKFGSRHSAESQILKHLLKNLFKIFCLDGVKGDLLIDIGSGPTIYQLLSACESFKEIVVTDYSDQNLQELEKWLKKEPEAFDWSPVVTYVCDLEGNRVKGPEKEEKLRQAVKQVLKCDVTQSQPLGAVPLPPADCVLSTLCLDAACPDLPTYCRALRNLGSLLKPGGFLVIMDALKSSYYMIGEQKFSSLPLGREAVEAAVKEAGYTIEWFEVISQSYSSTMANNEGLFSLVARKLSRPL

[19] = target: T1, Cannabinoid receptor 2; experiment: Inverse agonist activity at N-terminal HA-tagged human CB2 receptor expressed in HEK293 cells transfected with YFP-Epac-RLuc assessed as increase in forskolin-stimulated cAMP level by BRET assay; format: functional, cell-based; method in brief: as §2
[20] = target: T1, Cannabinoid receptor 2; experiment: Inverse agonist activity at N-terminal HA-tagged human CB2 receptor expressed in HEK293 cells transfected with YFP-Epac-RLuc assessed as increase in forskolin-stimulated cAMP level by BRET assay relative to control; format: functional, cell-based; method in brief: as §2
[21] = target: T1, Cannabinoid receptor 2; experiment: Inverse agonist activity at N-terminal HA-tagged human CB2 receptor expressed in HEK293 cells transfected with YFP-Epac-RLuc assessed as increase in forskolin-stimulated cAMP level at 10 uM by BRET assay; format: functional, cell-based

Proprotein convertase subtilisin/kexin type 9 (Homo sapiens), sequence (Q8NBP7 31-152 limits assumed): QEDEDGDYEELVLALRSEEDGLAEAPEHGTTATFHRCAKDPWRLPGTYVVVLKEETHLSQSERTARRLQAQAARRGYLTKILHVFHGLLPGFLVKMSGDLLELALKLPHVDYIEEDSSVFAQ
Proprotein convertase subtilisin/kexin type 9 (Homo sapiens), sequence (Q8NBP7 153-692 limits assumed): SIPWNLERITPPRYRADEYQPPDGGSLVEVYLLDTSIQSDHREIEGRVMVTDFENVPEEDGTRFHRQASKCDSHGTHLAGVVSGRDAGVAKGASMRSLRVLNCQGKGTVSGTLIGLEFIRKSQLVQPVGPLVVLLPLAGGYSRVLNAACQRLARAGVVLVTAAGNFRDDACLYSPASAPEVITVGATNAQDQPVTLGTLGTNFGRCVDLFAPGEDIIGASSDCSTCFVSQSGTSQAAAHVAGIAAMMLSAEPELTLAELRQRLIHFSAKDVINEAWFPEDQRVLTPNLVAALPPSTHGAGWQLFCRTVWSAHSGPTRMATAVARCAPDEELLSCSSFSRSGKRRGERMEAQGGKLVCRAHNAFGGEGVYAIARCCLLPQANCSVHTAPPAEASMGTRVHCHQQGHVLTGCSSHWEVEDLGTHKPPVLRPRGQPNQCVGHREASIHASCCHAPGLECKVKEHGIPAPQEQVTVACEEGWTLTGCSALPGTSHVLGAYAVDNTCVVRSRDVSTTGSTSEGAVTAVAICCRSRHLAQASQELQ
Interleukin-17A (Homo sapiens), sequence (Q16552 whole entry): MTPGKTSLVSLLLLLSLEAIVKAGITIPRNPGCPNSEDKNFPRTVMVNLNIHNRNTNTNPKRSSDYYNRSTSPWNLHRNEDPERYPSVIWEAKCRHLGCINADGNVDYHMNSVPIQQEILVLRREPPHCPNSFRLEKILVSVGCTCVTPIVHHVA
T1 sequence (P34972 whole entry): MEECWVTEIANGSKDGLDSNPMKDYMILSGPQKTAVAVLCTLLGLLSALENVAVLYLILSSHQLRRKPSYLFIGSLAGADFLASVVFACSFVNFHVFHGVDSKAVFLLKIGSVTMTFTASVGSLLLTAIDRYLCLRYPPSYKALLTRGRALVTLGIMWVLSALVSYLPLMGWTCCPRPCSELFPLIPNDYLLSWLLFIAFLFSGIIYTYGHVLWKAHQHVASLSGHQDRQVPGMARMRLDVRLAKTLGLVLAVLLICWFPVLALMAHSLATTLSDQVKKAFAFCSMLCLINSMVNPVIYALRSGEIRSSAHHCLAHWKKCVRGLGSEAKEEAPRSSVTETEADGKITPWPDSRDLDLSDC
Potassium voltage-gated channel subfamily KQT member 2 (Homo sapiens), sequence (O43526 whole entry): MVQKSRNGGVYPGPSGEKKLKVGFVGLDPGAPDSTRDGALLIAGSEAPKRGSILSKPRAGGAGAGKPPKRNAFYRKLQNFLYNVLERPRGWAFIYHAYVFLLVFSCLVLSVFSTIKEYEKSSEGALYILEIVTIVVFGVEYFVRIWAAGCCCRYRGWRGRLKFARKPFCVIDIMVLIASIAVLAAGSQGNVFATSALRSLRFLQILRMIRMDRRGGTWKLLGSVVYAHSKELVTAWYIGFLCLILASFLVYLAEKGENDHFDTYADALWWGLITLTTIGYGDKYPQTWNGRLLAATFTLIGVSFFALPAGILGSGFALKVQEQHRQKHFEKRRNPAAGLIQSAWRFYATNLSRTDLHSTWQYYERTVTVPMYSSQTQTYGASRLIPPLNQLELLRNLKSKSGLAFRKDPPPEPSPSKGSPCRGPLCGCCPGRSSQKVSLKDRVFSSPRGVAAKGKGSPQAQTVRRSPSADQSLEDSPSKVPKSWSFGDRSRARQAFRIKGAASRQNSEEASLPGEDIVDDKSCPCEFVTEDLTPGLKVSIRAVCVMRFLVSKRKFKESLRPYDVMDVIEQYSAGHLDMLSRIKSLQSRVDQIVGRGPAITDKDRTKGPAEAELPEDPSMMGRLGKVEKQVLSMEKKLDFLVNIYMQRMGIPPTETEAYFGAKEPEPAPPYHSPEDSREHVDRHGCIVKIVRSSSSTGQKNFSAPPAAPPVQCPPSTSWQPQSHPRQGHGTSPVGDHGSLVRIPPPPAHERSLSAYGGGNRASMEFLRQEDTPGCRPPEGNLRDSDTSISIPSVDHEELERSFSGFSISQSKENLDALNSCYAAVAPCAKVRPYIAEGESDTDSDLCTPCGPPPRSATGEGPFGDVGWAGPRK
T2 sequence (P21554 whole entry): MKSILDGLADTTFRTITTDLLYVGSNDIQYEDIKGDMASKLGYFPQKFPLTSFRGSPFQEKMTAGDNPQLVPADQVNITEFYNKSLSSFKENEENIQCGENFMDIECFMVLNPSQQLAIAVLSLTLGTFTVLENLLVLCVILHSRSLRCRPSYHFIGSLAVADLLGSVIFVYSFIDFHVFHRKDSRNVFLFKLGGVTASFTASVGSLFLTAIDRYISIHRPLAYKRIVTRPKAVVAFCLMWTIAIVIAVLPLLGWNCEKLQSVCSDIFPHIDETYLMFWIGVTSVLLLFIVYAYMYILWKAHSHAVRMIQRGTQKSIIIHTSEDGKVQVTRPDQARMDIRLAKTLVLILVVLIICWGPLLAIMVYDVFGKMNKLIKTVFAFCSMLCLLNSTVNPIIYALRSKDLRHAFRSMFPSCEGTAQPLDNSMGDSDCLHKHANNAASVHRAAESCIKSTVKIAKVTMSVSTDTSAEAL

SMILES | inhibition [1] | Ki [2] | inhibition [3] | Ki [4] | EC50 [5] | Emax [6] | Emax [7] | Activity [8] | Activity [9] | Activity [10] | Activity [11] | inhibition [12] | Activity [13] | inhibition [14] | growth inhibition (GI) [15] | Activity [16] | Activity [17] | inhibition [18] | further results
COc1ccc(C(=O)c2cn(CC3CCOCC3)c3c(OCC(=O)O)cccc23)cc1 | > 50% | 0.582 µM | > 50% | > 10 µM | > 10 µM | 84.9% | 80.5% | Active | Active | 102.8% | 104.5% |  |  |  |  |  |  |  | 
O=C(c1cccc2ccccc12)c1cn(CC2CCOCC2)c2ccc(O)cc12 | > 50% | 0.275 µM | > 50% | 0.824 µM | 0.0147 µM | 64.4% | 52.4% | Active | Active | 108.1% | 95% | inactive | inactive | inactive | inactive | inactive | inactive | inactive | 
O=C(c1cccc2ccccc12)c1cn(CCN2CCOCC2)c2ccc(O)cc12 | > 50% | 0.169 µM | > 50% | 2.84 µM | 0.0087 µM | 77.4% | 54.6% | Active | Active | 118.7% | 101.9% |  |  |  |  |  |  |  | 
COc1ccc(C(=O)c2cn(CC3CCOCC3)c3c(OCCCCC(=O)O)cccc23)cc1 | > 50% | 1.31 µM | > 50% | > 10 µM |  |  | 82.5% |  | Active | 129.1% | 105.6% |  |  |  |  |  |  |  | IC50 [19]: > 10 µM; Emax [20]: 124%; Activity [21]: Active
O=C(c1cccc2ccccc12)c1cn(CC2CCOCC2)c2ccc(OCc3ccccc3)cc12 |  |  |  |  |  |  |  |  |  |  |  | inactive | inactive | inactive | inactive | inactive | inactive | inactive | 
COC(=O)CCCCOc1cccc2c(C(=O)c3ccc(OC)cc3)cn(CC3CCOCC3)c12 | > 50% | 0.201 µM | > 50% | 1.58 µM |  |  | 77.8% |  | Active | 160.6% | 124.3% |  |  |  |  |  |  |  | IC50 [19]: > 10 µM; Emax [20]: 166%; Activity [21]: Active
COc1ccc(C(=O)c2cn(CC3CCOCC3)c3ccc(OCc4ccccc4)cc23)cc1 |  |  |  |  |  |  |  |  |  |  |  | inactive | inactive | inactive | inactive | inactive | inactive | inactive | 
O=C(c1cn(CCN2CCOCC2)c2ccc(O)cc12)C1CCCCC1 | > 50% | 0.895 µM | > 50% | > 10 µM | 0.0186 µM | 74.1% | 74.3% | Active | Active | 105.1% | 105.9% |  |  |  |  |  |  |  | 
COc1ccc(C(=O)c2cn(CC3CCOCC3)c3c(OCCCCCCNC(C)=O)cccc23)cc1 | > 50% | 1.97 µM | > 50% | 3.92 µM |  |  | 74.3% |  | Active | 128% | 114.8% |  |  |  |  |  |  |  | IC50 [19]: > 10 µM; Emax [20]: 151%; Activity [21]: Active
COc1ccc(C(=O)c2cn(CC3CCOC3)c3ccc(OCc4ccccc4)cc23)cc1 (centres undefined) |  |  |  |  |  |  |  |  |  |  |  | inactive | inactive | inactive | inactive | inactive | inactive | inactive | 
COc1ccc(C(=O)c2cn(CCN3CCOCC3)c3ccc(O)cc23)cc1 | > 50% | 0.747 µM | > 50% | > 10 µM | 0.0054 µM | 67.5% | 70.4% | Active | Active | 105.2% | 101.9% |  |  |  |  |  |  |  | 
COc1ccc(C(=O)c2cn(CC3CCOCC3)c3c(OCc4ccccc4)cccc23)cc1 |  |  |  |  |  |  |  |  |  |  |  | inactive | inactive | inactive | inactive | inactive | inactive | inactive | 
COc1ccc(C(=O)c2cn(CC3CCOCC3)c3ccc(OCC(=O)O)cc23)cc1 | > 50% | 1.66 µM | > 50% | > 10 µM | 0.0702 µM | 57.4% | 60.4% | Active | Active | 100.1% | 98.8% |  |  |  |  |  |  |  | 
